Test results taken from ChEMBL document CHEMBL5303300, “EUbOPEN Chemogenomics Library - Multiplex” (2023).
Values joined by “and” are separate entries in the source; they are usually repeats but may differ in a detail not shown here. Equal entries are not always repeated.

Legend:
Format in all cases: toxicity, cell-based
HEK-293T = assay: Multiplex assay against HEK293T; details: human, number of replicates 2
In short: (§1)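 Imaging took place on a CQ1 microscope at 37°C and 5% CO2 once compound had been added to live cells stained at seeding with Hoechst33342, BioTracker Green Microtubule Cytoskeleton Dye, MitoTracker Red and Annexin V Alexa Fluor 680. CellPathfinder machine-learning gating classed cells as Hoechst high-intensity objects or normal cells, classed normal cells as having healthy, pyknosed or fragmented nuclei, and classed pyknosed cells as mitotic or apoptotic. Tubulin, mitochondrial-mass and membrane-permeability phenotypes are per cents of the healthy-nucleus cells.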

U2OS = assay: Multiplex assay against U2OS; details: human, number of replicates 2; in short: as §1
Fibroblast = assay: Multiplex assay against human fibroblast; details: number of replicates 2; in short: as §1
[1] = 12 h, 1 µM, compound concentration 1 uM
[2] = 12 h, 10 µM, compound concentration 10 uM
[3] = 24 h, 1 µM, compound concentration 1 uM
[4] = 24 h, 10 µM, compound concentration 10 uM
[5] = 48 h, 1 µM, compound concentration 1 uM
[6] = 48 h, 10 µM, compound concentration 10 uM

O=C1NC(=O)C(c2ccccc2[N+](=O)[O-])=C1Nc1ccc(O)c(Cl)c1
Population Apoptotic (%) (HEK-293T; [1]): 41% and 45%
Population Fragmented Nuclei (%) (HEK-293T; [1]): 4% and 2%
Population Healthy Nuclei (%) (HEK-293T; [1]): 82% and 83%
Population Hoechst High Intensity Objects (%) (HEK-293T; [1]): 6% and 3%
Population Membrane Permeable-Phenotype (%) (HEK-293T; [1]): 2%
Population Mitochondria Different-Phenotype (%) (HEK-293T; [1]): 11% and 12%
Population Mitotic Cells (%) (HEK-293T; [1]): 58% and 54%
Population Normal (%) (HEK-293T; [1]): 93% and 96%
Population Pyknosed Nuclei (%) (HEK-293T; [1]): 13%
Population Tubulin-Different-Phenotype (%) (HEK-293T; [1]): 41%
Total Cell Count (HEK-293T; [1]): 694 and 574
Population Apoptotic (%) (HEK-293T; [2]): 32% and 38%
Population Fragmented Nuclei (%) (HEK-293T; [2]): 6% and 5%
Population Healthy Nuclei (%) (HEK-293T; [2]): 82% and 87%
Population Hoechst High Intensity Objects (%) (HEK-293T; [2]): 4% and 7%
Population Membrane Permeable-Phenotype (%) (HEK-293T; [2]): 6% and 4%
Population Mitochondria Different-Phenotype (%) (HEK-293T; [2]): 8% and 5%
Population Mitotic Cells (%) (HEK-293T; [2]): 67% and 61%
Population Normal (%) (HEK-293T; [2]): 95% and 92%
Population Pyknosed Nuclei (%) (HEK-293T; [2]): 11% and 7%
Population Tubulin-Different-Phenotype (%) (HEK-293T; [2]): 34% and 31%
Total Cell Count (HEK-293T; [2]): 496 and 670
Population Apoptotic (%) (HEK-293T; [3]): 40% and 37%
Population Fragmented Nuclei (%) (HEK-293T; [3]): 4% and 3%
Population Healthy Nuclei (%) (HEK-293T; [3]): 86% and 88%
Population Hoechst High Intensity Objects (%) (HEK-293T; [3]): 5% and 7%
Population Membrane Permeable-Phenotype (%) (HEK-293T; [3]): 2%
Population Mitochondria Different-Phenotype (%) (HEK-293T; [3]): 3% and 5%
Population Mitotic Cells (%) (HEK-293T; [3]): 59% and 62%
Population Normal (%) (HEK-293T; [3]): 94% and 92%
Population Pyknosed Nuclei (%) (HEK-293T; [3]): 8%
Population Tubulin-Different-Phenotype (%) (HEK-293T; [3]): 22% and 24%
Total Cell Count (HEK-293T; [3]): 1100 and 894
Population Apoptotic (%) (HEK-293T; [4]): 26% and 19%
Population Fragmented Nuclei (%) (HEK-293T; [4]): 4% and 8%
Population Healthy Nuclei (%) (HEK-293T; [4]): 89% and 83%
Population Hoechst High Intensity Objects (%) (HEK-293T; [4]): 5% and 7%
Population Membrane Permeable-Phenotype (%) (HEK-293T; [4]): 5% and 3%
Population Mitochondria Different-Phenotype (%) (HEK-293T; [4]): 2% and 1%
Population Mitotic Cells (%) (HEK-293T; [4]): 73% and 80%
Population Normal (%) (HEK-293T; [4]): 94% and 92%
Population Pyknosed Nuclei (%) (HEK-293T; [4]): 6% and 7%
Population Tubulin-Different-Phenotype (%) (HEK-293T; [4]): 14% and 18%
Total Cell Count (HEK-293T; [4]): 721 and 1015
Population Apoptotic (%) (HEK-293T; [5]): 14% and 15%
Population Fragmented Nuclei (%) (HEK-293T; [5]): 13% and 9%
Population Healthy Nuclei (%) (HEK-293T; [5]): 83% and 87%
Population Hoechst High Intensity Objects (%) (HEK-293T; [5]): 7% and 9%
Population Membrane Permeable-Phenotype (%) (HEK-293T; [5]): 5% and 4%
Population Mitochondria Different-Phenotype (%) (HEK-293T; [5]): 0%
Population Mitotic Cells (%) (HEK-293T; [5]): 85% and 84%
Population Normal (%) (HEK-293T; [5]): 92% and 90%
Population Pyknosed Nuclei (%) (HEK-293T; [5]): 2% and 3%
Population Tubulin-Different-Phenotype (%) (HEK-293T; [5]): 12% and 11%
Total Cell Count (HEK-293T; [5]): 2762 and 1997
Population Apoptotic (%) (HEK-293T; [6]): 11% and 2%
Population Fragmented Nuclei (%) (HEK-293T; [6]): 14% and 21%
Population Healthy Nuclei (%) (HEK-293T; [6]): 82% and 77%
Population Hoechst High Intensity Objects (%) (HEK-293T; [6]): 6% and 9%
Population Membrane Permeable-Phenotype (%) (HEK-293T; [6]): 7% and 8%
Population Mitochondria Different-Phenotype (%) (HEK-293T; [6]): 0%
Population Mitotic Cells (%) (HEK-293T; [6]): 88% and 97%
Population Normal (%) (HEK-293T; [6]): 93% and 90%
Population Pyknosed Nuclei (%) (HEK-293T; [6]): 3% and 1%
Population Tubulin-Different-Phenotype (%) (HEK-293T; [6]): 7%
Total Cell Count (HEK-293T; [6]): 1557 and 2547
Population Apoptotic (%) (U2OS; [1]): 100% and 38%
Population Fragmented Nuclei (%) (U2OS; [1]): 12% and 5%
Population Healthy Nuclei (%) (U2OS; [1]): 80% and 83%
Population Hoechst High Intensity Objects (%) (U2OS; [1]): 0%
Population Membrane Permeable-Phenotype (%) (U2OS; [1]): 0% and 1%
Population Mitochondria Different-Phenotype (%) (U2OS; [1]): 0%
Population Normal (%) (U2OS; [1]): 100%
Population Pyknosed Nuclei (%) (U2OS; [1]): 8% and 10%
Population Tubulin-Different-Phenotype (%) (U2OS; [1]): 85% and 90%
Population Apoptotic (%) (U2OS; [2]): 80% and 37%
Population Fragmented Nuclei (%) (U2OS; [2]): 9% and 5%
Population Healthy Nuclei (%) (U2OS; [2]): 68% and 83%
Population Hoechst High Intensity Objects (%) (U2OS; [2]): 0% and 3%
Population Membrane Permeable-Phenotype (%) (U2OS; [2]): 6% and 3%
Population Mitochondria Different-Phenotype (%) (U2OS; [2]): 6% and 0%
Population Normal (%) (U2OS; [2]): 100% and 96%
Population Pyknosed Nuclei (%) (U2OS; [2]): 22% and 10%
Population Tubulin-Different-Phenotype (%) (U2OS; [2]): 73% and 92%
Total Cell Count (U2OS; [2]): 22
Population Apoptotic (%) (U2OS; [3]): 40% and 37%
Population Healthy Nuclei (%) (U2OS; [3]): 67% and 86%
Population Hoechst High Intensity Objects (%) (U2OS; [3]): 0%
Population Membrane Permeable-Phenotype (%) (U2OS; [3]): 4% and 2%
Population Mitochondria Different-Phenotype (%) (U2OS; [3]): 0%
Population Mitotic Cells (%) (U2OS; [3]): 60% and 62%
Population Normal (%) (U2OS; [3]): 100%
Population Pyknosed Nuclei (%) (U2OS; [3]): 14% and 10%
Population Tubulin-Different-Phenotype (%) (U2OS; [3]): 73% and 92%
Population Apoptotic (%) (U2OS; [4]): 66% and 31%
Population Fragmented Nuclei (%) (U2OS; [4]): 8% and 5%
Population Healthy Nuclei (%) (U2OS; [4]): 73% and 84%
Population Hoechst High Intensity Objects (%) (U2OS; [4]): 0%
Population Membrane Permeable-Phenotype (%) (U2OS; [4]): 4% and 1%
Population Mitochondria Different-Phenotype (%) (U2OS; [4]): 4% and 0%
Population Mitotic Cells (%) (U2OS; [4]): 33% and 68%
Population Normal (%) (U2OS; [4]): 100% and 99%
Population Pyknosed Nuclei (%) (U2OS; [4]): 17% and 10%
Population Tubulin-Different-Phenotype (%) (U2OS; [4]): 84% and 95%
Population Apoptotic (%) (U2OS; [5]): 71% and 55%
Population Fragmented Nuclei (%) (U2OS; [5]): 9% and 3%
Population Healthy Nuclei (%) (U2OS; [5]): 80% and 90%
Population Hoechst High Intensity Objects (%) (U2OS; [5]): 0%
Population Membrane Permeable-Phenotype (%) (U2OS; [5]): 1%
Population Mitochondria Different-Phenotype (%) (U2OS; [5]): 0%
Population Mitotic Cells (%) (U2OS; [5]): 28% and 44%
Population Normal (%) (U2OS; [5]): 100%
Population Pyknosed Nuclei (%) (U2OS; [5]): 10% and 5%
Population Tubulin-Different-Phenotype (%) (U2OS; [5]): 86% and 93%
Population Apoptotic (%) (U2OS; [6]): 22% and 31%
Population Fragmented Nuclei (%) (U2OS; [6]): 5% and 7%
Population Healthy Nuclei (%) (U2OS; [6]): 77% and 85%
Population Hoechst High Intensity Objects (%) (U2OS; [6]): 0% and 2%
Population Membrane Permeable-Phenotype (%) (U2OS; [6]): 2% and 0%
Population Mitochondria Different-Phenotype (%) (U2OS; [6]): 2% and 0%
Population Mitotic Cells (%) (U2OS; [6]): 77% and 68%
Population Normal (%) (U2OS; [6]): 100% and 97%
Population Pyknosed Nuclei (%) (U2OS; [6]): 16% and 7%
Population Tubulin-Different-Phenotype (%) (U2OS; [6]): 92% and 98%
Population Fragmented Nuclei (%) (Fibroblast; [1]): 10% and 18%
Population Healthy Nuclei (%) (Fibroblast; [1]): 77% and 65%
Population Hoechst High Intensity Objects (%) (Fibroblast; [1]): 0%
Population Membrane Permeable-Phenotype (%) (Fibroblast; [1]): 3% and 7%
Population Mitochondria Different-Phenotype (%) (Fibroblast; [1]): 1% and 0%
Population Mitotic Cells (%) (Fibroblast; [1]): 87% and 53%
Population Normal (%) (Fibroblast; [1]): 100% and 99%
Population Pyknosed Nuclei (%) (Fibroblast; [1]): 11% and 16%
Population Tubulin-Different-Phenotype (%) (Fibroblast; [1]): 4% and 9%
Population Apoptotic (%) (Fibroblast; [2]): 46% and 47%
Population Fragmented Nuclei (%) (Fibroblast; [2]): 8% and 12%
Population Healthy Nuclei (%) (Fibroblast; [2]): 82% and 80%
Population Hoechst High Intensity Objects (%) (Fibroblast; [2]): 0%
Population Membrane Permeable-Phenotype (%) (Fibroblast; [2]): 1% and 2%
Population Mitochondria Different-Phenotype (%) (Fibroblast; [2]): 0% and 1%
Population Mitotic Cells (%) (Fibroblast; [2]): 53% and 52%
Population Normal (%) (Fibroblast; [2]): 100%
Population Pyknosed Nuclei (%) (Fibroblast; [2]): 9% and 7%
Population Tubulin-Different-Phenotype (%) (Fibroblast; [2]): 6% and 5%
Population Apoptotic (%) (Fibroblast; [3]): 45% and 57%
Population Fragmented Nuclei (%) (Fibroblast; [3]): 10% and 17%
Population Healthy Nuclei (%) (Fibroblast; [3]): 84% and 74%
Population Hoechst High Intensity Objects (%) (Fibroblast; [3]): 0%
Population Membrane Permeable-Phenotype (%) (Fibroblast; [3]): 2% and 4%
Population Mitochondria Different-Phenotype (%) (Fibroblast; [3]): 0% and 1%
Population Mitotic Cells (%) (Fibroblast; [3]): 54% and 42%
Population Normal (%) (Fibroblast; [3]): 100%
Population Pyknosed Nuclei (%) (Fibroblast; [3]): 5% and 8%
Population Tubulin-Different-Phenotype (%) (Fibroblast; [3]): 5% and 7%
Population Apoptotic (%) (Fibroblast; [4]): 40% and 37%
Population Fragmented Nuclei (%) (Fibroblast; [4]): 12% and 11%
Population Healthy Nuclei (%) (Fibroblast; [4]): 81% and 84%
Population Hoechst High Intensity Objects (%) (Fibroblast; [4]): 0%
Population Membrane Permeable-Phenotype (%) (Fibroblast; [4]): 2% and 3%
Population Mitochondria Different-Phenotype (%) (Fibroblast; [4]): 0% and 1%
Population Mitotic Cells (%) (Fibroblast; [4]): 60% and 62%
Population Normal (%) (Fibroblast; [4]): 100%
Population Pyknosed Nuclei (%) (Fibroblast; [4]): 6% and 3%
Population Tubulin-Different-Phenotype (%) (Fibroblast; [4]): 7% and 2%
Population Apoptotic (%) (Fibroblast; [5]): 35% and 46%
Population Fragmented Nuclei (%) (Fibroblast; [5]): 12% and 19%
Population Healthy Nuclei (%) (Fibroblast; [5]): 81% and 73%
Population Hoechst High Intensity Objects (%) (Fibroblast; [5]): 0%
Population Membrane Permeable-Phenotype (%) (Fibroblast; [5]): 1% and 2%
Population Mitochondria Different-Phenotype (%) (Fibroblast; [5]): 0%
Population Mitotic Cells (%) (Fibroblast; [5]): 64% and 53%
Population Normal (%) (Fibroblast; [5]): 100%
Population Pyknosed Nuclei (%) (Fibroblast; [5]): 6%
Population Tubulin-Different-Phenotype (%) (Fibroblast; [5]): 3% and 2%
Population Apoptotic (%) (Fibroblast; [6]): 33% and 75%
Population Fragmented Nuclei (%) (Fibroblast; [6]): 6% and 11%
Population Healthy Nuclei (%) (Fibroblast; [6]): 91% and 84%
Population Hoechst High Intensity Objects (%) (Fibroblast; [6]): 0%
Population Membrane Permeable-Phenotype (%) (Fibroblast; [6]): 3% and 0%
Population Mitochondria Different-Phenotype (%) (Fibroblast; [6]): 0%
Population Mitotic Cells (%) (Fibroblast; [6]): 66% and 25%
Population Normal (%) (Fibroblast; [6]): 100%
Population Pyknosed Nuclei (%) (Fibroblast; [6]): 1% and 3%
Population Tubulin-Different-Phenotype (%) (Fibroblast; [6]): 7% and 1%
